From PMC3480199 (Journal of medicinal chemistry, 2012) come the findings set out here.

Like-named read-outs stand apart in the source and are kept apart here. Where only a bound is given, the exact number is not on record here.

Data set [1] relates to CRL-8155 human lymphoblast cell line. In words: Mammalian cell growth inhibition assay. The class given is cell-based. Conditions: CRL8155, 48 h, read-out: CRL-8155 IC50.
Data set [2] addresses T1, human mitochondrial MetRS (Homo sapiens, UniProt Q96GW9).
T1 sequence (Q96GW9 30-593): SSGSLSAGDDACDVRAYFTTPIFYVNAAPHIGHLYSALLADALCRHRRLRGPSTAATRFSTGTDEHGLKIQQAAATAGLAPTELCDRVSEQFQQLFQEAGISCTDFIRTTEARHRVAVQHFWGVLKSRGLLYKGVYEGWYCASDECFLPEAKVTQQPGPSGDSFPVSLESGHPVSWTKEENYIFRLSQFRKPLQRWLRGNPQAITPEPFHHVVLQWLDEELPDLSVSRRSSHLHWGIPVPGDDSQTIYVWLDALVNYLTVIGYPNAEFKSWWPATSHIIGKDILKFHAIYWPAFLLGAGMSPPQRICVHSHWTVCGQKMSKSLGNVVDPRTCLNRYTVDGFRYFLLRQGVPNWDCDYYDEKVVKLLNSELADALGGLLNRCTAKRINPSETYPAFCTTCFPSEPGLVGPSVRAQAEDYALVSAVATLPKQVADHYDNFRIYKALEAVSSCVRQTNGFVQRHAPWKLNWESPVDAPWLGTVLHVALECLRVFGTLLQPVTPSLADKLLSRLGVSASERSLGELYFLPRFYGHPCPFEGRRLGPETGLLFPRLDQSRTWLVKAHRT
In words: Human mitochondrial methionyl-tRNA synthetase aminoacylation assay. The data set is classed as biochemical. The essentials:
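Recombinant enzyme (20 nM) preincubated 15 min with 12 serial two-fold dilutions of test compound in 50 mM Tris-HCl pH 8.0, 2.5 mM MgCl2, 2.5 mM KCl, 0.2 mM spermine, 0.2 mg/mL BSA, 2.5 mM DTT, 1 U/mL pyrophosphatase. Started with 200 μg/mL E. coli tRNA, 2.5 mM ATP, 250 nM [3H]methionine; 120 min, 37°C. Filtered, TCA-washed, scintillation-counted in quadruplicate; IC50 by sigmoidal nonlinear regression.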

The next data set concerns T. brucei rhodesiense. In words: Efficacy studies in mice. The data set is classed as in vivo. Conditions: 50 mg/kg oral every 12 h for 4 days.
A further data set concerns T. brucei cells. Briefly: Protein synthesis inhibition assay. The note with it: 4 h, concentrations 1 to 16 times the 48 hour EC50. The class given is cell-based, Trypanosoma brucei. Put shortly:
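Mid-log bloodstream-form T. brucei (5×10^5 cells/well) in HMI-9 medium, given test compound in triplicate and preincubated 15 min, with a no-drug control on each plate. Cells cultured with 3H-histidine; filters counted by scintillation.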

The subject of data set [3] is MDR1-MDCKII cells. Conditions: dog, MDCK-MDR1, 60 min, 3 μM.
For data set [4], the system named is MDR1-MDCKII cells. In words: MDR1-MDCKII assay. Conditions: 3 μM.

For orientation: IC50 means the concentration that gives 50% inhibition.

Turning to `O=C(NCCCNCc1cc(Cl)cc(Cl)c1)Nc1cccc(F)c1` [Compound 18], the IC50 in data set [1] turned out to be 43.2 µM; in data set [2], 4.25 µM.

Regarding `O=C(NCCCNCc1cc(Cl)cc(Cl)c1)Nc1cccc(O)c1` [Compound 17], the IC50 in data set [1] worked out at 12 µM; in data set [2], 5.43 µM.

Take `O=C(NCCCNCc1cc(Cl)cc(Cl)c1)Nc1ccsc1` [Compound 26, 1-[3-(3,5-Dichloro-benzylamino)-propyl]-3-thiophen-3-yl-urea]: the half-inhibitory concentration (IC50) in data set [1] is 12 µM. Also, in data set [2], the IC50 is 4.35 µM. For the same molecule, in the data set on T. brucei rhodesiense, the Extension of survival came out at 1 days and the “Toxicity in treated mice” value is “No toxicity”. Further, the “Incorporation of 3H-amino acid into proteins” value (“Incorporation” below) in the data set with T. brucei cells was “dose dependent decrease”.

Regarding `NCCCC(N)(C(=O)O)C(F)F` (stereo not shown) [DFMO, difluoromethylornithine], the “Incorporation” value with T. brucei cells is on record as “did not result in a dose dependent decrease”.

Consider `C[C@@H]1C[C@@H]([C@H](O)CC2CC(=O)NC(=O)C2)C(=O)[C@@H](C)C1` [cycloheximide], for which, in the data set on T. brucei cells, the “Incorporation” value is “dose dependent decrease”.

Turning to `COc1cc(Cl)cc(CNCCCNC(=O)Nc2ccccc2)c1` [Compound 4], the IC50 in data set [1] turned out to be 20 µM; in data set [2], 8.35 µM.

In the case of `O=C(NCCCNCc1cc(Cl)cc(Cl)c1)Nc1cccs1` [Compound 28], the IC50 is 9.5 µM in data set [1] and 3.06 µM in data set [2].

Consider `CC(C)NCC(O)COc1cccc2ccccc12` (stereo not shown) [Propranolol], for which the “AQ (typical control value)” value with MDR1-MDCKII cells [3] was less than 0.5.

Take `O=C(NCCCNCc1cc(Cl)cc(Cl)c1)Nc1ccccc1O` [Compound 16]: the IC50 was greater than 20 µM in data set [1] and 3.72 µM in data set [2].

Consider `COc1cc(Cl)cc(CNCCCNC(=O)Nc2ccsc2)c1` [Compound 27, 1-[3-(3-Chloro-5-methoxy-benzylamino)-propyl]-3-thiophen-3-yl-urea], for which the IC50 in data set [1] amounted to 22 µM; in data set [2], 6.59 µM.

Regarding `CC(C)CN(C[C@@H](O)[C@H](Cc1ccccc1)NC(=O)O[C@H]1CCOC1)S(=O)(=O)c1ccc(N)cc1` [Amprenavir], the “AQ (typical control value)” value with MDR1-MDCKII cells [4] is on record as greater than 0.5.

Turning to `Oc1cc(NCCCNCc2cc(Cl)cc(Cl)c2)nc2ccccc12` [Compound 1], the “Incorporation” value in the data set with T. brucei cells was “dose dependent decrease”.

As for `O=C(NCCCNCc1cc(Cl)cc(Cl)c1)Nc1ccccc1` [Compound 2, 1-(3-(3,5-Dichlorobenzylamino)propyl)-3-phenylurea], the IC50 was 12 µM in data set [1] and greater than 10 µM in data set [2]. In data set [2] (human mitochondrial MetRS IC50 over T. brucei MetRS IC50), the “Selectivity Index Human IC50 / T. brucei IC50” value was greater than 175.
